The test system of data set [1] is KB. The data set is described as follows: Cytotoxicity against human KB cells. The format is functional, cell-based.
In data set [2] the test system is MCF7. Put plainly: Cytotoxicity against human MCF7 cells. Type of data set: functional, cell-based.
For data set [3], the system named is A549. Put plainly: Cytotoxicity against human A549 cells. Type of data set: functional, cell-based.
The test system of data set [4] is SK-MEL-30. Put plainly: Cytotoxicity against human SK-MEL-30 cells. Type of data set: functional, cell-based.
Data set [5] deals with Leishmania infantum. Put plainly: Antileishmanial activity against promastigotes of Leishmania infantum D.SCH infected in C57BL/10ScSn mouse bone marrow-derived macrophages. Type of data set: functional, organism-based. The essentials:
(§1)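 Promastigotes of L. donovani LV9, L. infantum D.SCH (isolated 1995 from an infant visceral leishmaniasis case), L. enriettii and L. major LV39, grown at 25 °C, 5% CO2, humidified, and passaged every 3-4 days. Stocks were kept by animal passage (not L. infantum) and cryopreserved in liquid nitrogen.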

Data set [6] relates to Leishmania donovani. Put plainly: Antileishmanial activity against intracellular Leishmania donovani LV9 infected in C57BL/10ScSn mouse bone marrow-derived macrophages. The format is functional. Conditions: LV9, read-out: ED50.
The nature of data set [7]: Cytotoxicity against C57BL/10ScSn mouse bone marrow-derived macrophages. Type of data set: cell-based, Macrophage.
Data set [8] concerns Leishmania enriettii. The data set is described as follows: Antileishmanial activity against promastigotes of Leishmania enriettii infected in C57BL/10ScSn mouse bone marrow-derived macrophages. Conditions: read-out: ED50. Type of data set: functional.
Data set [9] has as its system Leishmania donovani. Put plainly: Antileishmanial activity against extracellular Leishmania donovani LV9 infected in C57BL/10ScSn mouse bone marrow-derived macrophages. Type of data set: functional. Conditions: LV9, read-out: ED50.
Data set [10] relates to Leishmania major. The data set is described as follows: Antileishmanial activity against promastigotes of Leishmania major LV39 infected in C57BL/10ScSn mouse bone marrow-derived macrophages. Type of data set: functional, organism-based. The essentials:
as §1

Data set [11] is described as follows: Toxicity in brine shrimp. The format is organism-based. The following applies: artemia, in vivo.

In brackets after ≈: the same amount, converted by molar mass. Activity calls are given as the source filed them. The rule behind the calls is not given here.

For the compound `CC(=O)OC[C@]12O[C@]34C=C(C)C(=O)C[C@]3(C)[C@@]1(C)[C@H](O)C[C@H]2O4` [13-ACETOXYLOUKACINOL A], the EC50 came out at 13.6 mg/L (≈ 42.2 µM) in data set [1] (Homo sapiens, KB); 15.9 mg/L (≈ 49.3 µM) in [2] (Homo sapiens, MCF7); 26.6 mg/L (≈ 82.5 µM) in data set [3] (Homo sapiens, A549); 18 mg/L (≈ 55.8 µM) in data set [4] (Homo sapiens, SK-MEL-30).
As for `C=C[C@]1(C)CC[C@]2(C)[C@@H](C1)C(=O)[C@@H](O)[C@@H]1[C@]3(C)CCC[C@@]12OC3=O`, the outcome in data set [5] and in data set [10] was inactive. Further, the EC50 in [6] was 37.2 mg/L (≈ 112 µM); in data set [8], more than 50 mg/L; in [9], 10.3 mg/L (≈ 31 µM). The same compound yielded a CC50 in [7] of 19.5 mg/L (≈ 58.7 µM).
As for `CC1=C[C@]23O[C@@H]4C[C@@H](O)[C@](C)([C@@]2(C)CC1=O)[C@]4(CO)O3` [LOUKACINOL A], the EC50 in [1] (Homo sapiens, KB) came to 13.9 mg/L (≈ 49.6 µM); in data set [2] (Homo sapiens, MCF7), 15.8 mg/L (≈ 56.4 µM); in [3] (Homo sapiens, A549), 21.4 mg/L (≈ 76.3 µM); in data set [4] (Homo sapiens, SK-MEL-30), 16.4 mg/L (≈ 58.5 µM).
Regarding `C/C=C\C(=O)O[C@@H]1[C@@H](O)[C@H]2O[C@@H]3C=C(C)C(=O)C[C@]3(C)[C@]1(C)[C@]21CO1` [TRICHOTHECINOL A], the EC50 is 0.014 mg/L (≈ 0.0402 µM) in data set [1] (kb), 0.014 mg/L (≈ 0.0402 µM) in [2] (mcf7), 0.021 mg/L (≈ 0.0603 µM) in data set [3] (a549) and 0.013 mg/L (≈ 0.0373 µM) in [4] (sk-mel-30). The compound further had an LC50 in data set [11] of 0.52 mg/L (≈ 1.49 µM).
Regarding `C/C=C\C(=O)O[C@@H]1C[C@H]2O[C@@H]3C=C(C)C(=O)C[C@]3(C)[C@]1(C)[C@]21CO1` [TRICHOTHECIN], the EC50 in data set [1] (kb) amounted to 35 mg/L (≈ 105 µM); in data set [2] (mcf7), 19 mg/L (≈ 57.2 µM); in data set [3] (a549), 16 mg/L (≈ 48.1 µM); in data set [4] (sk-mel-30) it was 14 mg/L (≈ 42.1 µM). In [11], this compound had an LC50 of 2.2 mg/L (≈ 6.62 µM).
On to `CC1=C[C@H]2O[C@@H]3C[C@@H](O)[C@](C)([C@@]2(C)CC1=O)[C@]31CO1` [TRICHOTHECOLONE], for which the EC50 in data set [1] (kb) was determined as 10.6 mg/L (≈ 40.1 µM); in [2] (mcf7) it was 10.6 mg/L (≈ 40.1 µM); in data set [3] (a549), 7.1 mg/L (≈ 26.9 µM); in data set [4] (sk-mel-30) it was 8.6 mg/L (≈ 32.5 µM).
In the case of `CC1=C[C@]23O[C@@H]4CC[C@](C)([C@@]2(C)CC1=O)[C@]4(CO)O3` [LOUKACINOL B], the EC50 worked out at 11.8 mg/L (≈ 44.6 µM) in data set [1] (Homo sapiens, KB); 13.3 mg/L (≈ 50.3 µM) in [2] (Homo sapiens, MCF7); 15.2 mg/L (≈ 57.5 µM) in data set [3] (Homo sapiens, A549); 13.6 mg/L (≈ 51.5 µM) in [4] (Homo sapiens, SK-MEL-30).
`C/C=C\C(=O)O[C@@H]1[C@@H](O)[C@H]2O[C@@H]3C=C(C)CC[C@]3(C)[C@]1(C)[C@]21CO1` [8-DIHYDROTRICHOTHECINOL A]: the EC50 in [1] (kb) worked out at 0.1 mg/L (≈ 0.299 µM); in data set [2] (mcf7), 0.11 mg/L (≈ 0.329 µM); in [3] (a549) it was 0.11 mg/L (≈ 0.329 µM); in data set [4] (sk-mel-30), 0.11 mg/L (≈ 0.329 µM).

One may read the CC50 as the concentration giving 50% cytotoxicity. What is called LC50 is the concentration that kills 50% of the test population.

These data come from ChEMBL document CHEMBL1155655 (2000).
